Results as given in ChEMBL document CHEMBL2331406, “In vitro activity of scorpiand-like azamacrocycle derivatives in promastigotes and intracellular amastigotes of Leishmania infantum and Leishmania braziliensis” (Eur J Med Chem, 2013).
The source made the active and inactive calls. The rule behind the calls is not given here.

Tests used:
[1] = Inhibition of Escherichia coli Mn-SOD by […] reduction assay
Method in brief: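 Commercial Mn-SOD from Escherichia coli assayed by spectrophotometric NBT-reduction method, in which superoxide reduces NBT.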

Leishmania braziliensis [2] = test: Antileishmanial activity against promastigote form of […] MHOM/BR/1975/M2904 infected in J774.2 cells assessed as inhibition of number of amastigotes per host cell at IC25 concentration incubated for 12 hrs followed by compound washout measured after 48 hrs by microscopic analysis; type: functional, MHOM/BR/75/M2904
Method in brief: (§1)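 J774.2 cells seeded at 1 × 10^4 cells/well on coverslips and cultured 2 days. Infected with promastigotes at 10:1 with drug at IC25 added immediately, for 12 h at 37 °C in 5% CO2. Parasites and drug washed out, then grown 10 days with washing and fresh medium every 48 h. On methanol-fixed, Giemsa-stained slides, % infected cells and amastigotes per infected cell scored from more than 200 host cells. Three determinations.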

Leishmania infantum [3] = test: Antileishmanial activity against promastigote form of Leishmania infantum MCAN/ES/2001/UCM-10 infected in J774.2 cells assessed as inhibition of number of amastigotes per host cell at IC25 concentration incubated for 12 hrs followed by compound washout measured after 48 hrs by microscopic analysis; type: functional; method in brief: as §1
[4] = Ratio of compound selectivity index to glucantime selectivity index for promastigote form of Leishmania braziliensis MHOM/BR/1975/M2904 over mouse J774.2 cells
[5] = Selectivity index, ratio of IC50 for mouse J774.2 cells to IC50 for amastigote form of Leishmania braziliensis MHOM/BR/1975/M2904 infected in J774.2 cells; type: toxicity, cell-based; conditions: J774.2 cells, read-out: Ratio IC50
Method in brief: (§2)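 J774.2 macrophages in MEM + 2 mM glutamine + 20% inactivated FCS were infected with stationary-phase promastigotes (10:1) for 24 h at 37 °C, 5% CO2. After washing, compounds were added at […] for 72 h. Amastigote reduction was scored in methanol-fixed, Giemsa-stained preparations; IC50 by regression; triplicates. SI = J774.2 IC50 (72 h flow cytometry)/amastigote IC50; ratio is versus Glucantime SI.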

[6] = Selectivity index, ratio of IC50 for mouse J774.2 cells to IC50 for promastigote form of Leishmania braziliensis MHOM/BR/1975/M2904; type: toxicity; conditions: J774.2 cells, read-out: Ratio IC50
Leishmania braziliensis [7] = test: Antileishmanial activity against amastigote form of Leishmania braziliensis MHOM/BR/1975/M2904 infected in J774.2 cells after 72 hrs by haemocytometric analysis; type: functional, cell-based, MHOM/BR/75/M2904; conditions: Leishmania braziliensis, MHOM/BR/75/M2904, J774.2, 72 h
Method in brief: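 J774.2 macrophages grown in MEM with 2 mM glutamine and 20% inactivated FCS at 37 °C in 5% CO2. Infected with stationary-phase promastigotes at 10:1 for 24 h, then washed free of non-phagocytosed parasites. Compounds at 1, 10, 25, 50 and 100 for 72 h. Amastigotes counted on methanol-fixed, Giemsa-stained preparations and % reduction taken vs untreated. IC50 by linear regression of Kc values; three separate determinations.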

[8] = Ratio of compound selectivity index to glucantime selectivity index for axenic amastigote form of Leishmania infantum MCAN/ES/2001/UCM-10 over mouse J774.2 cells
Method in brief: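 Axenic amastigotes obtained by 3-day promastigote transformation in supplemented M199 + 10% heat-inactivated FCS, pH 5.4, 37 °C. […] Host toxicity: J774.2, 72 h, PI/FDA flow cytometry. SI = macrophage IC50/axenic amastigote IC50; ratio is compound SI over Glucantime SI.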

[9] = Selectivity index, ratio of IC50 for mouse J774.2 cells to IC50 for amastigote form of Leishmania infantum MCAN/ES/2001/UCM-10 infected in J774.2 cells; type: toxicity, cell-based; conditions: J774.2 cells, read-out: Ratio IC50; method in brief: as §2
[10] = Selectivity index, ratio of IC50 for mouse J774.2 cells to IC50 for promastigote form of Leishmania infantum MCAN/ES/2001/UCM-10; type: toxicity; conditions: J774.2 cells, read-out: Ratio IC50
Method in brief: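 J774.2 toxicity: 72 h at the same concentrations, viability by flow cytometry with propidium iodide/fluorescein diacetate; IC50 by linear regression. SI = macrophage IC50/parasite IC50; ratio is compound SI over Glucantime SI.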

Leishmania infantum [11] = test: Antileishmanial activity against promastigote form of Leishmania infantum MCAN/ES/2001/UCM-10 after 72 hrs by haemocytometric analysis; type: functional, organism-based; conditions: Leishmania infantum, MCAN/ES/2001/UCM-10, 72 h
Method in brief: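 Promastigotes grown at 28 °C in MTL medium with 10% inactivated FCS. Compounds in DMSO (0.1%), diluted in culture medium to 100, 50, 25, 10 and 1. Cells counted at 72 h in a Neubauer haemocytometric chamber. IC50 (50% inhibition) by linear regression of Kc values.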

J774.2 = test: Cytotoxicity against mouse J774.2 cells after 72 hrs by PI-staining based flow cytometric analysis; type: cell-based; conditions: J774.2, 72 h
Method in brief: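 J774.2 macrophages (ECACC 91051511, female BALB/c mouse tumour) treated 72 h with 100, 50, 25, 10 and 1 of compound. Propidium iodide then fluorescein diacetate each added for 10 min at 28 °C in the dark. Cells pelleted at 400g, washed in PBS and analysed by flow cytometry. Viability % vs control; IC50 by linear regression of Kc values.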

Leishmania braziliensis [12] = test: Antileishmanial activity against promastigote form of Leishmania braziliensis MHOM/BR/1975/M2904 assessed as mortality at IC25 concentration after 96 hrs by MET microscopic analysis; type: functional; conditions: MHOM/BR/75/M2904
Method in brief: (§3)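 Promastigotes at 5 × 10^5 cells/mL in MTL medium with compound at IC25 for 96 h. Ultrastructure examined by transmission electron microscopy against untreated control parasites.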

Leishmania braziliensis [13] = test: Antileishmanial activity against promastigote form of Leishmania braziliensis MHOM/BR/1975/M2904 assessed as cytoplasmic alterations at IC25 concentration after 96 hrs by MET microscopic analysis; type: functional; conditions: MHOM/BR/75/M2904; method in brief: as §3
Leishmania braziliensis [14] = test: Antileishmanial activity against promastigote form of Leishmania braziliensis MHOM/BR/1975/M2904 assessed as change in lactate metabolite production at IC25 concentration after 96 hrs by H1-NMR analysis; type: functional, MHOM/BR/75/M2904
Method in brief: (§4)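 Promastigote cultures, initial 5 × 10^5 cells/mL, given the IC25 of compound; controls left untreated. Incubated 96 h at 28 °C, then centrifuged at 400g for 10 min. Excreted metabolites in the medium identified by 1H NMR spectra and compared with untreated control.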

Leishmania infantum [15] = test: Antileishmanial activity against promastigote form of Leishmania infantum MCAN/ES/2001/UCM-10 assessed as change in lactate metabolite production at IC25 concentration after 96 hrs by H1-NMR analysis; type: functional; method in brief: as §4
Leishmania infantum [16] = test: Antileishmanial activity against promastigote form of Leishmania infantum MCAN/ES/2001/UCM-10 assessed as change in acetate metabolite production at IC25 concentration after 96 hrs by H1-NMR analysis; type: functional; method in brief: as §4
[17] = Inhibition of promastigote form Leishmania infantum MCAN/ES/2001/UCM-10 Fe-SOD by NBT reduction assay
Method in brief: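 Promastigotes sonicated in STE buffer (pH 7.8). The 35–85% ammonium sulphate fraction was desalted into 20 mM potassium phosphate/1 mM EDTA, pH 7.8, and protein was measured by Bradford. Fe-SOD activity was read spectrophotometrically as inhibition of NBT reduction by superoxide (Beyer–Fridovich); one unit gives 50% inhibition of the rate. Compounds tested at […]; IC50 by linear regression; three determinations, Newman–Keuls test.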

Cl.c1cncc(CNCCN2CCNCc3cccc(n3)CNCC2)c1
IC50 [1]: 641 µM
inhibition (INH) (Leishmania braziliensis [2]): 80%
inhibition (INH) (Leishmania infantum [3]): 77%
Ratio [4]: 34
selectivity ratio [5]: 45.4
selectivity ratio [6]: 20.3
IC50 (Leishmania braziliensis [7]): 10.3 µM
Ratio [8]: 59
selectivity ratio [9]: 74.3
selectivity ratio [10]: 24.9
IC50 (Leishmania infantum [11]): 18.8 µM
IC50 (J774.2): 468 µM
Activity (Leishmania braziliensis [12]): Active
Activity (Leishmania braziliensis [13]): Active
Activity (Leishmania braziliensis [14]): 19%
Activity (Leishmania infantum [15]): -38%
Activity (Leishmania infantum [16]): 1%
IC50 [17]: 5.7 µM

Br.NCCN1CCNCc2cccc(n2)CNCC1
IC50 [1]: 381 µM
inhibition (INH) (Leishmania braziliensis [2]): 55%
Ratio [4]: 30
selectivity ratio [5]: 23.2
selectivity ratio [6]: 19.6
IC50 (Leishmania braziliensis [7]): 10 µM
Ratio [8]: 16
selectivity ratio [9]: 9
selectivity ratio [10]: 12.2
IC50 (Leishmania infantum [11]): 18.9 µM
IC50 (J774.2): 232 µM
Activity (Leishmania braziliensis [12]): Active
Activity (Leishmania braziliensis [13]): Active
Activity (Leishmania braziliensis [14]): 6%
IC50 [17]: 6.5 µM

Cl.c1ccc(CNCCN2CCNCc3cccc(n3)CNCC2)nc1
IC50 [1]: 178 µM
inhibition (INH) (Leishmania braziliensis [2]): 67%
inhibition (INH) (Leishmania infantum [3]): 67%
Ratio [4]: 37
selectivity ratio [5]: 24.4
selectivity ratio [6]: 22.5
IC50 (Leishmania braziliensis [7]): 10.4 µM
Ratio [8]: 20
selectivity ratio [9]: 13
selectivity ratio [10]: 16.4
IC50 (Leishmania infantum [11]): 15.5 µM
IC50 (J774.2): 254 µM
Activity (Leishmania braziliensis [12]): Active
Activity (Leishmania braziliensis [13]): Active
Activity (Leishmania braziliensis [14]): 0%
Activity (Leishmania infantum [15]): 13%
Activity (Leishmania infantum [16]): -19%
IC50 [17]: 16.1 µM

Cl.c1cc2nc(c1)CNCCN(CCNCc1cccc3ccccc13)CCNC2
IC50 [1]: 408 µM
inhibition (INH) (Leishmania braziliensis [2]): 59%
inhibition (INH) (Leishmania infantum [3]): 71%
Ratio [4]: 49
selectivity ratio [5]: 22
selectivity ratio [6]: 29.7
IC50 (Leishmania braziliensis [7]): 16.6 µM
Ratio [8]: 26
selectivity ratio [9]: 21
selectivity ratio [10]: 18.8
IC50 (Leishmania infantum [11]): 21.7 µM
IC50 (J774.2): 365 µM
Activity (Leishmania braziliensis [12]): Active
Activity (Leishmania braziliensis [13]): Active
Activity (Leishmania braziliensis [14]): 0%
Activity (Leishmania infantum [15]): -44%
Activity (Leishmania infantum [16]): -6%
IC50 [17]: 17.6 µM
